Results on nine compounds are retold here after ChEMBL document CHEMBL1132146, “Chemical stability and fate of the cytostatic drug ifosfamide and its N-dechloroethylated metabolites in acidic aqueous solutions” (J Med Chem, 1999).

The nature of data set [1]: acute toxicity against mouse after ip administration. The note with it: in vivo. In kind it is organism-based. A digest of the protocol:
(§1)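 Single iv or ip injection; two female SD rats or male CD2F1 mice per dose group. Lethality and clinical signs of toxicity observed for 28 days to give an approximate LD50. Animals kept specific-pathogen-free with pellet diet and acidified water (pH 3) ad libitum.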

The subject of another data set is L1210. As to the kind of experiment: In vitro antitumor activity against murine leukemic L1210 cells; No activity. In kind it is functional, cell-based. The settings on record: Mus musculus.
The subject of data set [2] is P388. As to the kind of experiment: In vivo antitumor activity against murine P388 leukemia; No activity. It counts as functional, organism-based. The note with it: Mus musculus.
In data set [3] the test system is P388. As to the kind of experiment: In vivo antitumor activity against murine P388 leukemia; Effective. In kind it is functional, organism-based. The note with it: Mus musculus.
Data set [4] is described as follows: acute toxicity against rat after iv administration. In kind it is organism-based. The settings on record: in vivo. Summed up:
as §1

Data set [5] can be described thus: pKa. (dissociation constant) of the compound. In kind it is physicochemical. A digest of the protocol: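 ³¹P NMR titration at 25 °C in aqueous 0.1 M NaCl to keep ionic strength constant. pH adjusted with NaOH or HCl and measured before and after each spectrum. pKa calculated from the pH dependence of the chemical shift.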

SMILES strings stand for the structures. Some results are limits rather than exact numbers.

As to `O=P(O)(OCCCNCCCl)OP(=O)(O)OCCCNCCCl`, in data set [1], the LD50 was over 1000 mg/kg. The Activity result with L1210 and in the data set on P388 [2] was “No activity” throughout.

The compound `O=P(O)(O)OCCCN1CC1` showed an LD50 in data set [1] of 180 mg/kg. The Activity entry in the data set with L1210 and in the data set on P388 [2] was “No activity” in each case.

Take `NP1(=O)NCCCO1` (centres undefined): the Activity result with L1210 is “No activity”.

For `O=P1(NCCCl)OCCCN1CCCl` (centres undefined) [IFOSFAMIDE], the median lethal dose (LD50) in data set [1] amounted to 700 mg/kg; in data set [4], 300 mg/kg. Moreover, the Activity result in the data set with P388 [3] is listed as “Effective”.

As for `O=P1(O)NCCCO1`, the pKa in data set [5] amounted to 4.1.

Turning to `NP(=O)(O)OCCCNCCCl`, the pKa in data set [5] came to 2.3.

As to `O=P1(NCCCl)NCCCO1` (centres undefined), the Activity entry with L1210 and in the data set on P388 [2] was “No activity” throughout. In addition, the 50% lethal dose (LD50) in data set [4] turned out to be 800 mg/kg.

The compound `NP1(=O)OCCCN1CCCl` (centres undefined) showed an LD50 in data set [4] of over 1000 mg/kg.

With `O=P(O)(O)OCCCNCCCl`, the Activity entry in the data set with L1210 and in the data set with P388 [2] was “No activity” throughout. For the same compound, the median lethal dose (LD50) in data set [4] is 800 mg/kg.
